The results in this text go back to ChEMBL document CHEMBL4513216, “Probing the Open Global Health Chemical Diversity Library for Multistage-Active Starting Points for Next-Generation Antimalarials” (ACS Infect Dis, 2020).

A short description of the data set: Toxicity liver stage against HepG2, at 10uM. The class given is cell-based. Details: test concentration 10 uM, cell line HepG2-A16-CD81EGFP. The note with it: human, HepG2-A16-CD81EGFP cells; read-out: INHIBITION
In a few lines:
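Uninfected HepG2-A16-CD81EGFP cells, 3 × 10^3 per well, 1536-well, plated on prespotted compound at 10 μM final, parasite-free screening media added to match infected plates; puromycin 10 μM positive, DMSO 0.5% negative; run in parallel with 48 h PbLuc assay at 37 °C, 5% CO2; viability by CellTiter-Glo luminescence, normalized to controls.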
For `CCCn1cnc2c1CN(S(=O)(=O)c1ccc(F)cc1)[C@H](C(=O)OC)C2`, the cytotoxicity at 10 µM is 1.2%.
As to `O[C@H]1COCCN(Cc2cccc(C(F)(F)F)c2)C1`, the cytotoxicity at 10 µM was -1.8%.
Under `CCOCc1nc(N2CCOCC2)sc1C(=O)NCc1ccco1` stands 1.64%; under `CCN(CC)C(=O)CSc1nc2nc(C)ccc2o1`, 5.73%; under `CC(C)NC(=O)CSc1nc2c(cnn2CCO)c(=O)[nH]1`, -8.72%.
`CC(C)NC(=O)N1CCCC2(CCN(c3ccsc3)C2=O)C1` (stereo not drawn): the cytotoxicity at 10 µM was -0.42%.
Under `O=C1CCCN1Cc1ncn2c1CN(S(=O)(=O)c1cccs1)CCC2` stands 4.76%; under `Cn1cc(C(=O)NCc2cn3c(n2)CN(Cc2ccncc2)CC3)cn1`, 5.71%; under `O=C(O)c1nnn(Cc2ccc(F)cc2)c1-c1cccnc1`, -6.21%.
Consider `O=c1ccc(-c2cccs2)nn1CN1CCN(C2CCS(=O)(=O)C2)CC1` (stereo not drawn), for which the cytotoxicity at 10 µM turned out to be 9.99%.
Under `CCc1ccc(NC(=O)CC2Cn3ncnc3NC2=O)cc1` (stereo not drawn) stands 6.47%; under `CN(C)CC1CSCCCN1C(=O)c1ccc(=O)[nH]c1` (stereo not drawn), 2.76%.
Turning to `CC(C)N1CCn2c(nc3cc(C(N)=O)ccc32)C1`, the cytotoxicity at 10 µM is -11.3%.
In the case of `Cc1noc([C@@]23CCO[C@@H]2CCN(C(=O)c2sccc2C)C3)n1`, the cytotoxicity at 10 µM was -8.23%.
Under `O=c1cc(Cn2ccnc2)nc2n1CCCN(Cc1ccsc1)C2` stands -0.808%.
Under `CCCNC(=O)c1nn(CC)cc1NC(=O)c1c(C)nn(C)c1C` stands -7.95%; under `Cc1ccc(C2NC(=O)c3cc(C(C)C)sc3N2)cc1` (stereo not drawn), 7.96%; under `Cc1nc(C)c(C(=O)N2CCc3nnc(C4CCCCN4C)n3CC2)o1` (stereo not drawn), 1.9%.
Consider `Cc1cccn2c(NC(C)(C)C)c(C3CCN(C(=O)C4CC4)CC3)nc12`, for which the cytotoxicity at 10 µM amounted to 3.53%.
Take `O=C(NCC1CCOCC1)c1cc(-c2cccnc2)c2cnccc2n1`: the cytotoxicity at 10 µM was determined as 13.2%.
With `O=C(c1cncs1)N1CCOC(c2cc(CCO)[nH]n2)C1` (stereo not drawn) the figure was -0.49%; with `Cc1ncc(CN2CCC(O)(c3ccccc3F)CC2)cn1`, 0.46%.
Under `CCN(CC)S(=O)(=O)c1cc2c3c(c1)c(C)cc(=O)n3CC2` stands 5.45%; under `Cc1nc(C2CCCCN2S(C)(=O)=O)no1` (stereo not drawn), 9.23%; under `CC(C)OCCCNS(=O)(=O)c1ccc2c(c1)NC(=O)C(C)O2` (stereo not drawn), 0.893%.
Under `CCCn1ncc(CN(Cc2cccnc2)Cc2cccs2)c1C` stands 1.64%; under `Cc1ccc(N(C)[C@@H]2CC[C@@H]3CN(C(=O)C4CCOCC4)C[C@@H]32)nn1`, -4.43%.
Regarding `Cc1cc(N2CCC(c3n[nH]c4nccnc34)C2)ncn1` (stereo not drawn), the cytotoxicity at 10 µM is -22.7%.
As to `NC(=O)CN1CCOCC(Cc2ccccc2)C1` (stereo not drawn), the cytotoxicity at 10 µM was 0.579%.
For the molecule `Cc1nc(C2CCN(C(=O)c3cnc(N(C)C)nc3)CC2)c2sccn12`, the cytotoxicity at 10 µM is -4.5%.
As to `CCC(CC)(CNC(=O)c1cccn1Cc1cccnc1)N(C)C`, the cytotoxicity at 10 µM was -53.6%.
With `Clc1ccc(C(CNCc2cccnc2)n2cccn2)cc1` (stereo not drawn) the figure was -5.07%; with `Cn1cc(CCC(=O)NC(c2ccc(F)cc2)C(F)(F)F)cn1` (stereo not drawn), 1.68%; with `Cc1cc(C)n(C2CN(CCC(N)=O)C2)n1`, -5.04%.
Take `Cc1c(C(=O)N2CCCN(S(C)(=O)=O)CC2)cnn1C`: the cytotoxicity at 10 µM was found to be 17.2%.
As for `Cc1cc(CNC(=O)Nc2ccc(C(=O)NC3CC3)cc2)no1`, the cytotoxicity at 10 µM is -0.396%.
Take `CC(C)(C)C(NC(=O)CCCS(C)(=O)=O)c1ccc(F)cc1F` (stereo not drawn): the cytotoxicity at 10 µM turned out to be 8.87%.
As for `CCc1ncnc(N2CCOCC2C(N)=O)c1F` (stereo not drawn), the cytotoxicity at 10 µM was -4.73%.
Turning to `CCOC(=O)c1ccc(CNC(=O)c2ccon2)o1`, the cytotoxicity at 10 µM was determined as 8.64%.
With `N#Cc1cccc(CN(CC(=O)N2CCCC2)CC2CCCO2)c1` (stereo not drawn) the figure was -5.52%; with `CCOC(=O)C1CCN(C(=O)CN2CCCC2Cc2ccccc2)CC1` (stereo not drawn), 12.7%; with `COc1ccc(CNC(=O)CCc2c(C)noc2C)cc1F`, -6.87%.
With `COc1ccc(NC(=O)Cc2c(C)nc3c(c2C)c(=O)[nH]n3C)cn1` the figure was 7.32%; with `Cn1cc(Br)c(=O)c(NS(=O)(=O)c2ccc(Cl)cc2)c1`, -5.28%; with `CCNC(=O)CCCC(=O)N1CCc2cc(Cl)cc(Cl)c2C1`, -15.1%.
Turning to `Cc1ccsc1C(=O)Nc1cnn(CC(=O)NC2CCCC2)c1`, the cytotoxicity at 10 µM was -1.65%.
Take `CCS(=O)(=O)c1nccn1-c1cccc(F)c1`: the cytotoxicity at 10 µM came to 3.12%.
Turning to `NC(=O)NC(=O)CCn1ccc(-c2ccsc2)n1`, the cytotoxicity at 10 µM amounted to 8.56%.
Under `CC(C)OCCN(C)CC(c1cccs1)N1CCOCC1` (stereo not drawn) stands -4.34%.
Under `c1cnn(C2CN(c3ncnc4[nH]ccc34)C2)c1` stands 1.87%; under `Cn1c(C(N)=O)ccc1-c1ccccc1`, 3.18%; under `CCN(CCCNc1ncnc2cc(F)c(F)cc12)S(C)(=O)=O`, 37.7%.
As to `Cn1c(CN2CCOC(Cn3cncn3)C2)nc2ccccc21` (stereo not drawn), the cytotoxicity at 10 µM is -4.76%.
Regarding `O=C(c1ccc(Br)cc1F)N1CCc2ccncc21`, the cytotoxicity at 10 µM was -1.16%.
For `CCOCCS(=O)(=O)N(CC)Cc1ccc(Cl)s1`, the cytotoxicity at 10 µM was -6.15%.
Regarding `CN(Cc1ccco1)Cc1ccccc1CNC(=O)c1ccncc1`, the cytotoxicity at 10 µM was -9.87%.
Under `Cc1c(I)cccc1C(=O)NCC1(CO)CC1` stands -4.11%; under `CCN1CCN(c2ccc(F)cc2C(C)NCc2ccncc2)CC1` (stereo not drawn), -1.4%.
With `CC(C(=O)NCc1ccnc(Oc2ccc(F)cc2)c1)n1cncn1` (stereo not drawn) the figure was -3.63%; with `Cc1cccc(N2CCC(NC(=O)CCCc3cccs3)CC2)n1`, -12.5%.
Consider `CC(=O)Nc1ccc2nc(CN(C)Cc3noc(C)n3)ccc2c1`, for which the cytotoxicity at 10 µM turned out to be 3.47%.
Take `COc1ccc(CN2CC[C@@]3(O)CCCC[C@H]3C2)cc1C(=O)O`: the cytotoxicity at 10 µM is -3.12%.
Under `O=C1NCCN1CCNc1cc(-c2ccncc2)nc2ccnn12` stands -4.76%; under `CN(CC1Cc2ccccc2CN1C)C(=O)CSc1ccccn1` (stereo not drawn), -1.32%.
Consider `Cc1ccc(Cl)c(CN2CCN(C)C(C(=O)O)C2)c1F` (stereo not drawn), for which the cytotoxicity at 10 µM is -0.0679%.
Take `Cc1n[nH]c(C)c1CCNC(=O)C1CCCN(Cc2ccco2)C1` (stereo not drawn): the cytotoxicity at 10 µM is -6.23%.
In the case of `CCc1cc(-c2nccn2-c2ccccc2CN2CCOCC2)on1`, the cytotoxicity at 10 µM was -7.91%.
With `CN(C)CCCNC(=O)C(c1cccc(F)c1)N(C)C` (stereo not drawn) the figure was -4.58%; with `COC(=O)C1CCCN1C(=O)c1cc(CC(C)C)no1` (stereo not drawn), 14%.
In the case of `COC(=O)c1cc2n(n1)CCN(C(=O)c1csc(CN(C)C)n1)C2`, the cytotoxicity at 10 µM is -8.44%.
With `O=C(O)CC1COCCN1Cc1ccccc1-c1ccccc1` (stereo not drawn), the cytotoxicity at 10 µM is 12.9%.
With `Cc1nc[nH]c1-c1nccn1CCN1CCCC1=O` the figure was -6.88%; with `COc1c(F)cc(-c2cn(CCn3c(C)cc(C)nc3=O)nn2)cc1Cl`, -1.72%.
For `CN(Cc1cccnc1)CC1CCOc2ccccc2C1` (stereo not drawn), the cytotoxicity at 10 µM is -4.92%.
With `Cc1cc(CN2CCOCS2(=O)=O)ccc1F` the figure was -8.02%.
With `Cc1ccc(-c2nc(C(=O)N3CCN(C(=O)N(C)C)CC3)cs2)c(C)c1` the figure was -7.98%; with `COc1cccc2cc(CNCc3ccnc(N(C)C)c3)oc12`, -6.87%.
Under `CC(c1nc(C(C)(C)C)no1)N1CCN(Cc2ccc(C#N)cc2)CC1` (stereo not drawn) stands -5.38%; under `CC(=O)NC1CCCN(Cc2ccn(C)c(=O)c2)C1` (stereo not drawn), 2.34%; under `CCN(CC)c1ccc(C(=O)N2CCCC2Cn2cc(C)cn2)cn1` (stereo not drawn), -17.2%.
`Cc1ccccc1OCCC(=O)N1CCC(c2nncn2C)CC1`: the cytotoxicity at 10 µM was -13.3%.
For `CCc1nc(CN2CCCN(C(=O)C(CC)OC)CC2)cs1` (stereo not drawn), the cytotoxicity at 10 µM was -15.8%.
Regarding `CCOc1ccc(S(=O)(=O)NC(=O)CC2CCCO2)cc1` (stereo not drawn), the cytotoxicity at 10 µM was -16.3%.
On to `O=C(NCc1ccc2c(c1)OCO2)Nc1cccnc1N1CCCC1`, for which the cytotoxicity at 10 µM was -13.4%.
With `CCOCCCn1c(NC(=O)c2cnn(C)c2)nc2ccccc21` the figure was -12.1%; with `Cc1ccc(S(=O)(=O)NC(=O)c2cccc(OCC(N)=O)c2)s1`, -9.55%.
In the case of `c1ccc(-c2ncc(CNC3CCc4ncnn4C3)cn2)cc1` (stereo not drawn), the cytotoxicity at 10 µM was -0.722%.
As to `Cc1noc([C@@H](C)NCc2ccc(F)cc2)c1C(=O)O`, the cytotoxicity at 10 µM was -5.57%.
Turning to `CN(C)S(=O)(=O)N1C[C@@H](Oc2ccccn2)[C@H]2OCCC[C@H]21`, the cytotoxicity at 10 µM stood at 1.16%.
Under `CNC(=O)C1(CCCc2ccncc2)CCN1` (stereo not drawn) stands -9.08%.
For the molecule `c1cc(CN2CCC3(CC2)CC(N2CCCC2)CO3)co1` (stereo not drawn), the cytotoxicity at 10 µM worked out at 2.38%.
Take `CN(C)Cc1nn(C)c2c1CCN(C(=O)CC1CC1)C2`: the cytotoxicity at 10 µM was -3.86%.
With `Cn1cccc1C(=O)N[C@@H]1CN(Cc2cccs2)[C@@H]2COC[C@@H]21` the figure was 8.88%; with `Cc1nc(CN2C(=O)COC3(CCN(Cc4ccco4)CC3)C2C)cs1` (stereo not drawn), -13.5%.
Under `CNC(=O)C1(CCCc2ccncc2)CCCCN1` (stereo not drawn) stands -37.5%; under `c1ccc(Cn2cc3c(n2)C(CNCc2ccco2)OCC3)nc1` (stereo not drawn), -7.85%.
Under `CN(C)C[C@H]1OC[C@@H]2CCN(C(=O)c3ccco3)C[C@@H]21` stands 4.84%.
Regarding `COCCN1C[C@@H]2CC[C@H]1CN(C(=O)CCc1n[nH]c(C)c1C)C2`, the cytotoxicity at 10 µM is -8.92%.
